The data set is described as follows: Toxicity liver stage against HepG2, at 10uM. It counts as cell-based. Further details: test concentration 10 uM, cell line HepG2-A16-CD81EGFP. Conditions: human, HepG2-A16-CD81EGFP cells; read-out: INHIBITION
The method in brief: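 Uninfected HepG2-A16-CD81EGFP cells, 3 × 10^3 per well, 1536-well, plated on prespotted compound at 10 μM final, parasite-free screening media added to match infected plates; puromycin 10 μM positive, DMSO 0.5% negative; run in parallel with 48 h PbLuc assay at 37 °C, 5% CO2; viability by CellTiter-Glo luminescence, normalized to controls.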
`CN(C)C(=O)CSc1nnc(CCNC(=O)OC(C)(C)C)o1`: the cytotoxicity at 10 µM amounted to 13.7%. `CN1CC(c2ccccc2)C2(CCN(C(=O)c3ccc[nH]3)CC2)C1=O` (configuration not stated): the cytotoxicity at 10 µM is 9.25%.

`CNC(=O)N1CCC2(COCc3c(C)nc(NCc4ccco4)nc32)C1` (configuration not stated): the cytotoxicity at 10 µM amounted to 11.2%. The result for `COCC1CN(Cc2ccoc2)Cc2cn(CC3CCOCC3)nc21` (configuration not stated) reads 11.6%. Take `Cc1cccc(CSc2ncc(Cl)c(C(=O)O)n2)c1`: the cytotoxicity at 10 µM amounted to 3.86%. The result for `COC(=O)CC(c1ccccc1)c1oc(C)cc(=O)c1O` (configuration not stated) reads 26.7%. The result for `COc1ccc(C2SC(C)=Nc3c2c(=O)[nH]n3C2CCCCC2)cc1O` (configuration not stated) reads 1%; that for `O=C(NCC1(CO)CC1)c1cccc2ccccc12`, -12.5%. The result for `CCOCC(=O)N1CCC(Oc2ccc(C(F)(F)F)cn2)CC1` reads 11.7%; that for `O=C(NCC1CC1)C1CN(C(=O)c2cccc(Cl)c2)CC12CCOCC2` (configuration not stated), 1.18%; that for `CCn1nc(C)c2nc(C(C)C)nc(N(C)Cc3ccco3)c21`, 15.6%. For the molecule `CCN(Cc1c(C)nn(CC)c1C)S(=O)(=O)c1cnn(C)c1`, the cytotoxicity at 10 µM was 4.98%. Regarding `CC(C)(C)c1cc(C(=O)N2CCOC(c3cnccn3)C2)[nH]n1` (configuration not stated), the cytotoxicity at 10 µM was 2.02%. The result for `c1ccc(CCN2CCCC2c2cncc(Nc3nncs3)n2)cc1` (configuration not stated) reads 5.62%. The result for `c1nnc(Nc2cncc(C3CCCN3CC3CC3)n2)s1` (configuration not stated) reads 3.01%; that for `CC(=O)N1CCN([C@@H]2CN(C(=O)c3ccccc3)C[C@H]2O)CC1`, -4.8%; that for `CN1CCN(c2ccccc2CNC(=O)CSC(F)(F)F)CC1`, 8.27%. For the molecule `CC(NC(N)=O)C(=O)N(C)Cc1cccc(C(F)(F)F)c1` (configuration not stated), the cytotoxicity at 10 µM is -5.14%.

For the molecule `O=C(Nc1cc(C(F)(F)F)c[nH]c1=O)C1CCNCC1`, the cytotoxicity at 10 µM turned out to be 6.01%. The result for `CC(C)c1nn(C)c(N(C)C)c1CNC1CCOc2ccccc21` (configuration not stated) reads 9.36%. On to `CC(C)(C)NC(=O)c1cnc(C(C)(C)C)s1`, for which the cytotoxicity at 10 µM was determined as 3.72%. The result for `Cc1ccc(-c2nc(C(=O)N(C)CC(=O)N(C)C)cs2)c(C)c1` reads -10.1%. The result for `CC(C)N1CCC(N2CCOC3(CCCC3)C2)C1=O` (configuration not stated) reads 1.56%.

As to `CCNC(=O)NCC1(CN2CCOCC2)CCCCC1`, the cytotoxicity at 10 µM is 6.73%.

As to `O=C(COC1CCCCC1)N1CCN(C(=O)Cc2ccccn2)CC1`, the cytotoxicity at 10 µM was -1.3%. On to `CS(=O)(=O)NCC1CCCN(c2ccc(C(F)(F)F)cn2)C1` (configuration not stated), for which the cytotoxicity at 10 µM was -17.3%.

Consider `c1cc(C2CCN(Cc3nc(C4CC4)no3)CC2)[nH]n1`, for which the cytotoxicity at 10 µM was 7.45%. The result for `CCN(CC)Cc1ccc(C(=O)NC2CCc3ccccc32)o1` (configuration not stated) reads -3.97%.

For `COc1ccc(Cl)cc1-c1cc(NC(=O)CNC(=O)C2CC2)[nH]n1`, the cytotoxicity at 10 µM was -3.61%. The result for `CCc1nc(CN2CCC(C(=O)N(C)C)CC2)cs1` reads 3.05%; that for `c1n[nH]cc1CCCN1CCC(OC2CCCCC2)CC1`, 2.97%.

For `Cc1ncc(CNc2ccc(C(=O)NCc3ccco3)cc2C)s1`, the cytotoxicity at 10 µM was -10.5%. The result for `Cc1nc(C2CN(Cc3ccc(F)cc3Br)CCO2)no1` (configuration not stated) reads -4.75%; that for `O=C(CNC(=O)C1CC1)NCC1CCCC1`, 2.12%; that for `CCC(C)(NCC(=O)Nc1nc(C)cs1)c1nc(C)cs1` (configuration not stated), 16.4%. The result for `COCc1nc2cc(NCc3ccc(C)o3)ccc2o1` reads -9.41%. The result for `COCCN1CCN(C(C)C(=O)Nc2ccnn2C(C)C)CC1` (configuration not stated) reads -8.83%; that for `Cc1cc(CN2CCN(C(=O)CCc3cccc(F)c3F)CC2)on1`, -6.16%; that for `Cc1cnc(C(=O)N(CCN(C)C)Cc2ccc(Cl)cc2)cn1`, 1.58%.

With `CCOc1cc(C)nc(N2CCN(Cc3nccn3C)CC2)n1`, the cytotoxicity at 10 µM was -4.04%. Take `Cc1cc(CNC2CCCN(c3cccnn3)C2)no1` (configuration not stated): the cytotoxicity at 10 µM was -15%.

As for `Cc1nn(C(C)C)c(C)c1NC(=O)c1ccccc1`, the cytotoxicity at 10 µM was -11.7%. The result for `COCc1ccccc1C(=O)NCCCN1CCCC1C(=O)N(C)C` (configuration not stated) reads -14.5%; that for `CN1CCC2(CCN(C(=O)c3cccnc3)C2)C1` (configuration not stated), -101%; that for `CCNC(=O)[C@@H]1C[C@@H](N)CN1Cc1ccc2cccc(Cl)c2n1`, 12.9%. Regarding `CCNC(=O)C1CCN(Cc2ccc(C(=O)Nc3cnns3)cc2)C1` (configuration not stated), the cytotoxicity at 10 µM came out at 9.2%. As to `CCN(Cc1noc(C2CCC2)n1)C(=O)CCc1cc2n(n1)CCNC2`, the cytotoxicity at 10 µM turned out to be 10.5%. For `O=C1NCCc2c1sc1ccc(C(=O)N3CC[C@H](CO)[C@H](O)C3)cc21`, the cytotoxicity at 10 µM is -1.7%. The result for `CC1=C(C(=O)N(C)Cc2noc3c2CCCC3)C(C)NC(=O)N1` (configuration not stated) reads -0.844%; that for `CSCCC(O)C(=O)N1CCN(Cc2cccc(Cl)c2)CC1` (configuration not stated), 6.48%. The result for `Cc1cccc(-n2nc(CC(C)C)nc2CCC(=O)N(C)C)c1` reads -9.61%; that for `O[C@@]1(CNCCOc2ccccc2)CCCN2CCCC[C@@H]21`, -2.96%; that for `CN(Cc1ccsc1)Cc1nc(-c2cnccn2)no1`, -0.164%.

On to `Cc1n[nH]c(C)c1CCC(=O)N(C)Cc1cn[nH]c1-c1ccc(F)cc1`, for which the cytotoxicity at 10 µM was 7.86%.

Consider `CC(Cn1cncn1)NCc1ccc2nonc2c1` (configuration not stated), for which the cytotoxicity at 10 µM came out at 3.05%.

With `CN(Cc1ccsc1)Cc1ccc(C2CCCCO2)o1` (configuration not stated), the cytotoxicity at 10 µM is -2.11%. The result for `COCCN1CCc2onc(C(c3ccccc3)c3ccccc3)c2C1` reads -7.35%; that for `Cn1ccnc1-c1nccn1C[C@@H]1CCCN2CCCC[C@H]12`, 2.68%; that for `CCc1cc(CN(C)C(=O)c2nnc(CN(C)C)o2)on1`, 1.77%. The result for `O=C1N(C2CCOCC2)CCCC12CCN(c1ncccc1Cl)C2` (configuration not stated) reads -129%; that for `Cc1cccc(-c2nccn2-c2cccc(CC(=O)O)c2)n1`, 4.55%; that for `COc1cc(C(=O)N2Cc3cnc(C(C)(C)C)nc3C2)ccn1`, 2.03%. The result for `Cc1nc(N2CCOc3ccc(CO)cc3C2)c2nc(C)oc2n1` reads 7.91%; that for `Cc1cccc(C(C(=O)N2CC(c3ccncc3)C2)N(C)C)c1` (configuration not stated), -8.29%; that for `CSc1ccccc1C(=O)Nc1ccc(OC2CCN(C)CC2)cc1`, 3.39%. In the case of `O=C(CSCC1CC1)N1CCc2[nH]nc(COc3ccccc3)c2C1`, the cytotoxicity at 10 µM was -7.01%. Turning to `COC(=O)NCC(=O)N1CCCCC1c1nc2cc(F)ccc2[nH]1` (configuration not stated), the cytotoxicity at 10 µM was -1.41%. The result for `CSCC(=O)N1CCc2c(cnc(C)c2-c2noc(-c3cc[nH]n3)n2)C1` reads 1.87%; that for `CC(Cn1cncn1)NC1CCN(Cc2cccc(O)c2)CC1` (configuration not stated), 2.64%. The result for `COc1cccc([C@@H]2CN(C(=O)c3ccc(C)cc3O)C[C@H]2C(=O)O)c1` reads 6.49%; that for `CC(C)Oc1cc(N2C[C@@H](C)O[C@@H](C)C2)nc(N)n1`, -9.15%; that for `Cc1cnn(C2CCCN(C(=O)Cc3ccc(C)s3)C2)c1` (configuration not stated), -13.4%.

For the molecule `Cc1ccc(N2CCCC(NCc3nnc(-c4ccco4)o3)C2)nn1` (configuration not stated), the cytotoxicity at 10 µM was -9.07%. Take `COc1cccc(CNCC2CN(C)CCO2)c1` (configuration not stated): the cytotoxicity at 10 µM is -15.2%. The result for `Cn1cnnc1C1CCN(C(=O)CCOc2ccc(Cl)cc2)CC1` reads -8.94%; that for `CC(c1ccc(F)cc1)N1CCN(Cc2nccn2C)CC1` (configuration not stated), -25.7%. The result for `O=C(NCc1ccco1)N(CCCO)C1CCCc2ccccc21` (configuration not stated) reads -9.53%; that for `CCOc1ccc(NC(=O)N(C)Cc2cnn(C)c2)c(C)c1`, -9.63%; that for `CC(C)n1nc2c(cc1=O)CN(CCCN1CCCC1=O)CC2`, -8.08%. The result for `Cc1cc(C(=O)NC(COCC(C)C)c2ccco2)no1` (configuration not stated) reads -8.71%. For the molecule `O=C(NCc1nncn1-c1ccccc1)C1CCCC1`, the cytotoxicity at 10 µM is -11.5%.

In the case of `O=C(NCC(=O)N1CCCC(n2cncn2)C1)OCc1ccccc1` (configuration not stated), the cytotoxicity at 10 µM was -13.5%. The result for `CN1N=C(C(=O)N2CCCC(n3cccn3)C2)CCC1=O` (configuration not stated) reads -19%; that for `Cc1cc(CN2CCCC2c2c(C)nn(C)c2Cl)no1` (configuration not stated), -6.98%; that for `Cc1cnn(CC2CCCN2C(=O)c2cc(C)no2)c1` (configuration not stated), -0.194%. The result for `CCc1ncc2c(n1)CN(CC(=O)NCCOc1ccccc1)CC2` reads -2.11%.

Turning to `COC(=O)c1ccc(N2CCN(CCC(=O)NC(N)=O)C(C)C2)cc1` (configuration not stated), the cytotoxicity at 10 µM is -6.39%. The result for `CCOc1cc(C(=O)N2CCCC(c3noc(C)n3)C2)ccn1` (configuration not stated) reads -4.49%; that for `O=C(NCC1CC[C@@H]2[C@@H]1OCCN2Cc1cccs1)c1ccco1` (some centres not stated), 3.23%. The result for `CO[C@H]1CCN(S(=O)(=O)c2cn(C)cn2)[C@H]1Cc1cccnc1` reads -9.31%; that for `Cc1cnc(N2CCC3(CC2)COCCN(C(C)C)C3)nc1`, -121%.

With `O=C(C1CCCO1)N1CCC2(CC1)COCCN(Cc1cccnc1)C2` (configuration not stated), the cytotoxicity at 10 µM was -108%. The result for `O=C1COC2(COCCN(Cc3cccnc3)C2)CN1c1ccoc1` (configuration not stated) reads 3.22%. `Cc1ccc(CN2CCC3(CC(=O)N(c4cccc(F)c4)C3)C2)o1` (configuration not stated): the cytotoxicity at 10 µM is -140%. The result for `CC(=O)N1CCO[C@@H]2CN(C(=O)NCc3cccnc3)CC[C@@H]2C1` reads 7.34%; that for `O=C(c1ccnnc1)N1C[C@@H]2OCCN(CCN3CCCC3)[C@@H]2C1`, 4.22%.

As to `O=C(c1cnccn1)N1CCC(F)(F)C2(CCN(c3ccccn3)C2)C1` (configuration not stated), the cytotoxicity at 10 µM was 11.9%.
